# According to PMC11342405 (Bioorganic & medicinal chemistry, 2024):
# Entries after “also recorded” stand apart in the source; their conditions may differ.
# Key:
# [1] = target: T1, gankyrin (Homo sapiens, UniProt O75832); experiment: Circular dichroism of gankyrin; format: binding; details: 10 μM gankyrin, 1-100 μM compound, 25 °C
# T1 sequence (O75832 1-226): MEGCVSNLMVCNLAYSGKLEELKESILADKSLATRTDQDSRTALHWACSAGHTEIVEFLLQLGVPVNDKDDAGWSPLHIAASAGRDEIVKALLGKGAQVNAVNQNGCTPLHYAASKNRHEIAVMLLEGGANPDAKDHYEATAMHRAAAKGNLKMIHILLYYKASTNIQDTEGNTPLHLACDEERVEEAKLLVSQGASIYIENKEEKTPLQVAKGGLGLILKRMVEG
# Procedure, shortened: (§1)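 Recombinant His-tagged protein was expressed in E. coli LOBSTR BL21(DE3) (0.5 mM IPTG, 37 °C, 16 h) and Ni-affinity purified. The tag was removed with TEV, followed by a second HisTrap pass and gel filtration if needed. 10 μM protein in 25 mM Tris, 50 mM NaCl, pH 7.4, alone or with 1, 10 or 100 μM compound. Spectra 195–260 nm in a 1 mm quartz cuvette, six accumulations, 25 °C; α-helical content monitored; triplicate samples.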
# [2] = target: T2, ANKRA2 (Homo sapiens, UniProt Q9H9E1); experiment: Circular dichroism of ANKRA2; format: binding; details: 10 μM ANKRA2, 1-100 μM compound, 25 °C
# T2 sequence (Q9H9E1 152-313 limits assumed): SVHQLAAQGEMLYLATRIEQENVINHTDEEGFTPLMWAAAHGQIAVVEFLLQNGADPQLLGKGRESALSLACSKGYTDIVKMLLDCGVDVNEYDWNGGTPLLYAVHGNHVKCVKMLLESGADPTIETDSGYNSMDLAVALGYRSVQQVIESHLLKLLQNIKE
# Procedure, shortened: as §1
# [3] = tested on: HEK-293 cells; experiment: Anti-proliferative MTT assay, non-cancerous HEK-293 cells; format: cell-based; details: Homo sapiens, HEK293, 72 h, read-out: HEK-293 IC50
# Procedure, shortened: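 HEK-293 cells grown in DMEM with 10% FBS and 1% penicillin/streptomycin, seeded at 2.5 x 10^4 cells/well and allowed 24 h before dosing. Compound (DMSO stock) given at increasing concentrations for 72 h at 37 °C, 5% CO2. MTT (5.4 mg/mL dye solution) was added for 3 h, formazan dissolved in DMSO, and absorbance read at 570 nm. Replicates 6-8; IC50 derived from concentration-response data.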
# [4] = target: T1, gankyrin; experiment: Cellular thermal shift assay; format: cell-based; details: HuH6 cells treated at anti-proliferative IC50 for 5 h, 50-65 °C
# Procedure, shortened: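 HuH6 cells were exposed to test compound (0.25% DMSO final) or DMSO alone for 5 h, harvested, split into six aliquots and heated at 50, 53, 56, 59, 62 or 65 °C. Lysis was in RIPA with protease/phosphatase inhibitors, 60 min on ice. 15 μg protein was run on reducing SDS-PAGE, transferred to PVDF and probed for gankyrin, with β-actin as reference; HRP secondary and ECL detection.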
# [5] = tested on: HuH6 cells; experiment: Cell cycle analysis by flow cytometry in HuH6 cells; format: cell-based; details: 3.3 μM, 72 h, vs DMSO
# Procedure, shortened: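 HuH6 cells in 10 cm dishes were exposed to test compound or vehicle (0.25% DMSO final) for 72 h. Cells were harvested in cold PBS, normalized, fixed in 70% ethanol at −20 °C overnight, then stained with PI/RNase for 30 min at 37 °C. DNA content was measured by flow cytometry. Mean ± SD, n = 3; one-way ANOVA, P < 0.05 significant.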
# [6] = tested on: Rb, p53 and gankyrin levels in HuH6 cells; experiment: Western blot analysis of TSP levels in HuH6 cells; format: cell-based; details: 48 h
# Procedure, shortened: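 HuH6 cells in 10 cm dishes were exposed to varying compound concentrations (0.25% DMSO final) or DMSO only for 48 h. Cells were harvested in cold PBS and lysed in RIPA with protease/phosphatase inhibitors, 60 min on ice. 15 μg protein was resolved under reducing conditions, transferred to PVDF and probed for p53, Rb and gankyrin, with cyclophilin as reference; HRP secondaries, ECL detection. Run in duplicate.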
compound,measurement,setting,value
"COC(=O)c1ccc(C(=O)NCCCNC(=O)c2ccc(C(=O)OC)cc2)cc1 [Compound 10d, Dimethyl 4,4'-((propane-1,3-diylbis(azanediyl))bis(carbonyl))dibenzoate]",effect on gankyrin secondary structure / 3D fold (CD spectra),[1],reduction in secondary structure content; also recorded: significant loss of gankyrin structural integrity
same,effect on ANKRA2 secondary structure / 3D fold (CD spectra),[2],no changes in secondary structure content; also recorded: no significant global structure change
same,IC50,[3],> 50 µM
"COC(=O)c1ccc(NC(=O)CCC(=O)Nc2ccc(C(=O)OC)cc2)cc1 [Compound 13d, Dimethyl 4,4'-(succinylbis(azanediyl))dibenzoate]",effect on gankyrin secondary structure / 3D fold (CD spectra),[1],decline in secondary structure content; also recorded: significant loss of gankyrin structural integrity
same,effect on ANKRA2 secondary structure / 3D fold (CD spectra),[2],no alterations in secondary structure content; also recorded: no significant global structure change
same,gankyrin thermal stability (CETSA),[4],bind and thermally stabilize gankyrin
same,number of cells in the G0-G1 phase,[5],significant increase
same,number of cells in the S phase,[5],significant decrease
same,IC50,[3],> 50 µM
same,Rb and p53 levels (western blot),[6],increase in both Rb and p53 levels
same,gankyrin levels (western blot),[6],relatively constant
